# Measurements pooled from the literature.
# Protocols differ between the studies behind these lines.
# DRD1: D(1A) dopamine receptor (DRD1, Homo sapiens, UniProt P21728)
# rep main protease: Replicase polyprotein 1ab, main protease (rep, Porcine epidemic diarrhea virus, UniProt P0C6Y4)
# SLC6A4: Sodium-dependent serotonin transporter (SLC6A4, Homo sapiens, UniProt P31645)
Structure (SMILES),target,effect on,action,technique,concentration,setting,inhibition [%]
Cc1cc(F)cc2c(CCC(=O)N[C@@H]3C(=O)NC[C@H]3O)c(-c3ccc(F)cc3)[nH]c12,DRD1,cell-free assay,,,10 µM,,11
C#Cc1cc(-c2cc(Nc3nc(N[C@@H](C)c4ccc(F)cn4)ncc3Cl)n[nH]2)ccc1C=O,"Serine/threonine-protein kinase Nek2 (NEK2, Homo sapiens, UniProt P51955)",enzyme activity,inhibitor,,0.2 µM,,22.5
O=C(NCc1cc(O)c(O)c(Br)c1)c1ccccc1,rep main protease,enzyme activity,inhibitor,FRET,10 µM,,74.8
CCN1/C(=C/C(C)=O)Sc2ccc(F)cc21,DRD1,ligand displacement,,radioligand,10 µM,,7.04
CCOC(=O)[C@@]12C[C@@H]1[C@@H](n1ccc3c(NCCCCCCCc4ccccc4)nc(C#Cc4ccccc4)nc31)[C@H](O)[C@@H]2O,SLC6A4,ligand displacement,,radioligand,10 µM,,32
Cc1cc(O)c(-c2ccc([C@@H](C)CN(C)C)cc2)c2c1[nH]c(=O)c1sccc12,"Mitogen-activated protein kinase kinase kinase 6 (MAP3K6, Homo sapiens, UniProt O95382)",enzyme activity,inhibitor,,0.1 µM,,15.6
COc1cc(CNC(=O)c2cc3ccccc3n2C)cc(Br)c1OC,"Replicase polyprotein 1ab, papain-like protease (rep, Porcine epidemic diarrhea virus, UniProt P0C6Y4)",enzyme activity,inhibitor,FRET,10 µM,,13
CCOC(=O)[C@@]12C[C@@H]1[C@@H](n1cnc3c(NC4CC4)nc(C#Cc4ccc(Cl)s4)nc31)[C@H](O)[C@@H]2O,SLC6A4,ligand displacement,,radioligand,10 µM,,15
O=C(NCc1cc(O)c(O)c(Br)c1)c1cccc(Br)c1,rep main protease,enzyme activity,inhibitor,FRET,10 µM,,98.4
OC[C@@]12C[C@@H]1[C@@H](n1cnc3c(NC(C4CCC4)C4CCC4)nc(C#Cc4ccc(Cl)s4)nc31)[C@H](O)[C@@H]2O,SLC6A4,ligand displacement,,radioligand,10 µM,,15
NC/C(=C\F)COc1cccc(Cn2c(=S)[nH]c(=O)c3[nH]cnc32)c1,SLC6A4,ligand displacement,,radioligand,10 µM,,< 50
COc1ccc(C(=O)NCc2cc(Br)c(OC)c(OC)c2)cc1,rep main protease,enzyme activity,inhibitor,FRET,10 µM,,83.7
N#C[C@@]12C[C@@H]1[C@@H](n1cnc3c(Nc4ccccc4)nc(I)nc31)[C@H](O)[C@@H]2O,SLC6A4,ligand displacement,,radioligand,10 µM,,3
CSc1ccccc1C(=O)NCc1cc(O)c(O)c(Br)c1,rep main protease,enzyme activity,inhibitor,FRET,10 µM,,13.9
CCOC(=O)[C@@]12C[C@@H]1[C@@H](n1cnc3c(NCCCCCc4ccccc4)nc(C#Cc4ccc(Cl)s4)nc31)[C@H](O)[C@@H]2O,SLC6A4,ligand displacement,,radioligand,10 µM,cell membranes,1
